Source: ChEMBL document CHEMBL1137710, “Synthesis and in vitro antitumor activity of new quinoxaline derivatives” (2009)

Tests used:
Format in all cases: functional
SNB-19 = assay: Growth inhibition of human SNB19 cells after 48 hrs by sulforhodamine B assay; settings: SNB-19, 48 h
In short: (§1)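 Run in the NCI 60-human-tumour-cell-line panel, tested over a 5-log dose range. Dose–response curves gave three values per cell line, each as a log10 molar concentration: GI50 (50% inhibition of net cell growth), TGI (total inhibition of net growth) and LC50 (50% net cell death). The mean graph midpoint is the arithmetic mean over all lines, with insensitive lines entered at the highest concentration tested.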

SR = assay: Growth inhibition of human SR cells after 48 hrs by sulforhodamine B assay; in short: as §1
SF-539 = assay: Growth inhibition of human SF539 cells after 48 hrs by sulforhodamine B assay; settings: SF-539, 48 h
In short: (§2)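 NCI 60-human-tumor-cell-line panel, with compounds tested over a 5-log dose range. Values are taken from dose-response curves as log10 molar concentrations: GI50 is 50% net growth inhibition, TGI is total growth inhibition, and LC50 is 50% net cell death.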

TK-10 = assay: Growth inhibition of human TK10 cells after 48 hrs by sulforhodamine B assay; settings: TK-10, 48 h; in short: as §1
NCI-H460 = assay: Growth inhibition of human NCI-H460 cells after 48 hrs by sulforhodamine B assay; settings: NCI-H460, 48 h; in short: as §2
UACC-257 = assay: Growth inhibition of human UACC257 cells after 48 hrs by sulforhodamine B assay; settings: UACC-257, 48 h; in short: as §1
SN12C = assay: Growth inhibition of human SN12C cells after 48 hrs by sulforhodamine B assay; in short: as §1
HL-60(TB) = assay: Growth inhibition of human HL-60(TB) cells after 48 hrs by sulforhodamine B assay; settings: HL-60, 48 h
In short: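 Tested only on compounds active in a three-line prescreen, in the NCI 60-human-tumour-cell-line panel over a 5-log dose range. Values come from dose–response curves as log10 molar GI50, the concentration inhibiting 50% net cell growth. Log10 TGI (total growth inhibition) and log10 LC50 (50% net cell death) were derived too. Mean graph midpoints include insensitive lines at the highest concentration tested.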

COLO 205 = assay: Growth inhibition of human COLO205 cells after 48 hrs by sulforhodamine B assay; settings: COLO 205, 48 h; in short: as §2
MOLT-4 = assay: Growth inhibition of human MOLT4 cells after 48 hrs by sulforhodamine B assay; settings: MOLT-4, 48 h; in short: as §2
HT-29 = assay: Growth inhibition of human HT-29 cells after 48 hrs by sulforhodamine B assay; settings: HT-29, 48 h; in short: as §2
RXF 393 = assay: Growth inhibition of human RXF393 cells after 48 hrs by sulforhodamine B assay; settings: RXF 393, 48 h; in short: as §2
OVCAR-3 = assay: Growth inhibition of human OVCAR-3 cells after 48 hrs by sulforhodamine B assay; settings: OVCAR-3, 48 h; in short: as §2
Malme-3M = assay: Growth inhibition of human MALME-3M cells after 48 hrs by sulforhodamine B assay; in short: as §2
EKVX = assay: Growth inhibition of human EKVX cells after 48 hrs by sulforhodamine B assay; in short: as §2
A498 = assay: Growth inhibition of human A498 cells after 48 hrs by sulforhodamine B assay; settings: A498, 48 h; in short: as §2
CCRF-CEM = assay: Growth inhibition of human CCRF-CEM cells after 48 hrs by sulforhodamine B assay; in short: as §2
PC-3 = assay: Growth inhibition of human PC3 cells after 48 hrs by sulforhodamine B assay; settings: PC-3, 48 h; in short: as §2
OVCAR-5 = assay: Growth inhibition of human OVCAR5 cells after 48 hrs by sulforhodamine B assay; settings: OVCAR-5, 48 h; in short: as §2
ACHN = assay: Growth inhibition of human ACHN cells after 48 hrs by sulforhodamine B assay
OVCAR-8 = assay: Growth inhibition of human OVCAR8 cells after 48 hrs by sulforhodamine B assay; settings: OVCAR-8, 48 h; in short: as §2
[1] = Growth inhibition of human Hs 578T cells after 48 hrs by sulforhodamine B assay; in short: as §2
MDA-MB-231 = assay: Growth inhibition of human MDA-MB-231 cells after 48 hrs by sulforhodamine B assay; settings: MDA-MB-231, 48 h; in short: as §2
T47D = assay: Growth inhibition of human T47D cells after 48 hrs by sulforhodamine B assay; in short: as §1
KM12 = assay: Growth inhibition of human KM12 cells after 48 hrs by sulforhodamine B assay; settings: KM12, 48 h; in short: as §2
HOP-92 = assay: Growth inhibition of human HOP92 cells after 48 hrs by sulforhodamine B assay; settings: HOP-92, 48 h; in short: as §2
NCI/ADR-RES = assay: Growth inhibition of human NCI/ADR-RES cells after 48 hrs by sulforhodamine B assay; in short: as §2
[2] = read-out: pLC50 (the source's name) (converted)

COc1cc(CNc2nc3cc(N)cc(N)c3nc2-c2ccccc2)cc(OC)c1
GI50 (SNB-19): 23.4 µM | LC50 (SNB-19): > 100 µM | TGI (SNB-19; read-out: pTGI (converted)): > 100 µM | GI50 (SR): 3.8 µM | LC50 (concentration giving 50% net cell death) (SR): > 100 µM | TGI (SR; read-out: pTGI (converted)): > 100 µM | GI50 (SF-539): 5.25 µM | LC50 (SF-539): 77.6 µM | TGI (SF-539; read-out: pTGI (converted)): 21.4 µM | GI50 (TK-10): 24.5 µM | CC50 (TK-10; [2]): > 100 µM | TGI (TK-10; read-out: pTGI (converted)): 63.1 µM | GI50 (NCI-H460): 10.5 µM | LC50 (50% net cell kill) (NCI-H460): > 100 µM | TGI (NCI-H460; read-out: pTGI (converted)): > 100 µM | GI50 (UACC-257): 25.7 µM | CC50 (UACC-257; [2]): > 100 µM | TGI (UACC-257; read-out: pTGI (converted)): > 100 µM | GI50 (SN12C): 11.5 µM | CC50 (SN12C; [2]): > 100 µM | TGI (SN12C; read-out: pTGI (converted)): > 100 µM | GI50 (HL-60(TB)): 3.8 µM | LC50 (HL-60(TB)): > 100 µM | TGI (HL-60(TB); read-out: pTGI (converted)): > 100 µM | GI50 (COLO 205): 2.4 µM | LC50 (50% net cell kill) (COLO 205): > 100 µM | TGI (COLO 205; read-out: pTGI (converted)): 6.03 µM | GI50 (MOLT-4): 3.02 µM | LC50 (MOLT-4): > 100 µM | TGI (MOLT-4; read-out: pTGI (converted)): > 100 µM | GI50 (HT-29): 8.13 µM | LC50 (HT-29): > 100 µM | TGI (HT-29; read-out: pTGI (converted)): 44.7 µM | GI50 (RXF 393): 6.03 µM | CC50 (RXF 393; [2]): > 100 µM | TGI (RXF 393; read-out: pTGI (converted)): 58.9 µM | GI50 (OVCAR-3): 1.86 µM | CC50 (OVCAR-3; [2]): > 100 µM | TGI (OVCAR-3; read-out: pTGI (converted)): 4.57 µM | GI50 (Malme-3M): 4.9 µM | CC50 (Malme-3M; [2]): > 100 µM | TGI (Malme-3M; read-out: pTGI (converted)): 33.9 µM | GI50 (EKVX): 2.82 µM | LC50 (50% net cell kill) (EKVX): > 100 µM | TGI (EKVX; read-out: pTGI (converted)): 8.91 µM | GI50 (A498): 91.2 µM | CC50 (A498; [2]): > 100 µM | TGI (A498; read-out: pTGI (converted)): > 100 µM | GI50 (CCRF-CEM): 1.74 µM | LC50 (CCRF-CEM): > 100 µM | TGI (CCRF-CEM; read-out: pTGI (converted)): 5.62 µM | GI50 (PC-3): 3.02 µM | CC50 (PC-3; [2]): > 100 µM | TGI (PC-3; read-out: pTGI (converted)): 14.5 µM | GI50 (OVCAR-5): 5.89 µM | CC50 (OVCAR-5; [2]): > 100 µM | TGI (OVCAR-5; read-out: pTGI (converted)): 29.5 µM | GI50 (ACHN): 9.33 µM | CC50 (ACHN; [2]): > 100 µM | TGI (ACHN; read-out: pTGI (converted)): 47.9 µM | GI50 (OVCAR-8): 2.82 µM | CC50 (OVCAR-8; [2]): > 100 µM | TGI (OVCAR-8; read-out: pTGI (converted)): 8.13 µM | GI50 [1]: 8.51 µM | CC50 [1, 2]: > 100 µM | TGI ([1]; read-out: pTGI (converted)): > 100 µM | GI50 (MDA-MB-231): 2.09 µM | CC50 (MDA-MB-231; [2]): > 100 µM | TGI (MDA-MB-231; read-out: pTGI (converted)): 6.03 µM | GI50 (T47D): 1.66 µM | CC50 (T47D; [2]): > 100 µM | TGI (T47D; read-out: pTGI (converted)): 4.57 µM | GI50 (KM12): 4.27 µM | LC50 (50% net cell kill) (KM12): > 100 µM | TGI (KM12; read-out: pTGI (converted)): 74.1 µM | GI50 (HOP-92): 1.15 µM | LC50 (50% net cell death) (HOP-92): 9.55 µM | TGI (HOP-92; read-out: pTGI (converted)): 3.31 µM | GI50 (NCI/ADR-RES): 5.5 µM | CC50 (NCI/ADR-RES; [2]): > 100 µM | TGI (NCI/ADR-RES; read-out: pTGI (converted)): 33.1 µM
